Experimental data from ChEMBL document CHEMBL2412959, “Investigations on synthesis and structure elucidation of novel [1,2,4]triazolo[1,2-a]pyridazine-1-thiones and their inhibitory activity against inducible nitric oxide synthase” (Bioorg Med Chem, 2013).
Activity calls are given as the source filed them. No cut-off for these calls is given here.

Legend:
[1] = molecular target: Nitric oxide synthase, inducible (Rattus norvegicus) (UniProt Q06518); test: (§1) Inhibition of iNOS-mediated NO production in IL-1beta/IFNgamma-stimulated rat […] cells by Griess reaction
Sequence of Nitric oxide synthase, inducible (Rattus norvegicus) (Q06518 whole entry): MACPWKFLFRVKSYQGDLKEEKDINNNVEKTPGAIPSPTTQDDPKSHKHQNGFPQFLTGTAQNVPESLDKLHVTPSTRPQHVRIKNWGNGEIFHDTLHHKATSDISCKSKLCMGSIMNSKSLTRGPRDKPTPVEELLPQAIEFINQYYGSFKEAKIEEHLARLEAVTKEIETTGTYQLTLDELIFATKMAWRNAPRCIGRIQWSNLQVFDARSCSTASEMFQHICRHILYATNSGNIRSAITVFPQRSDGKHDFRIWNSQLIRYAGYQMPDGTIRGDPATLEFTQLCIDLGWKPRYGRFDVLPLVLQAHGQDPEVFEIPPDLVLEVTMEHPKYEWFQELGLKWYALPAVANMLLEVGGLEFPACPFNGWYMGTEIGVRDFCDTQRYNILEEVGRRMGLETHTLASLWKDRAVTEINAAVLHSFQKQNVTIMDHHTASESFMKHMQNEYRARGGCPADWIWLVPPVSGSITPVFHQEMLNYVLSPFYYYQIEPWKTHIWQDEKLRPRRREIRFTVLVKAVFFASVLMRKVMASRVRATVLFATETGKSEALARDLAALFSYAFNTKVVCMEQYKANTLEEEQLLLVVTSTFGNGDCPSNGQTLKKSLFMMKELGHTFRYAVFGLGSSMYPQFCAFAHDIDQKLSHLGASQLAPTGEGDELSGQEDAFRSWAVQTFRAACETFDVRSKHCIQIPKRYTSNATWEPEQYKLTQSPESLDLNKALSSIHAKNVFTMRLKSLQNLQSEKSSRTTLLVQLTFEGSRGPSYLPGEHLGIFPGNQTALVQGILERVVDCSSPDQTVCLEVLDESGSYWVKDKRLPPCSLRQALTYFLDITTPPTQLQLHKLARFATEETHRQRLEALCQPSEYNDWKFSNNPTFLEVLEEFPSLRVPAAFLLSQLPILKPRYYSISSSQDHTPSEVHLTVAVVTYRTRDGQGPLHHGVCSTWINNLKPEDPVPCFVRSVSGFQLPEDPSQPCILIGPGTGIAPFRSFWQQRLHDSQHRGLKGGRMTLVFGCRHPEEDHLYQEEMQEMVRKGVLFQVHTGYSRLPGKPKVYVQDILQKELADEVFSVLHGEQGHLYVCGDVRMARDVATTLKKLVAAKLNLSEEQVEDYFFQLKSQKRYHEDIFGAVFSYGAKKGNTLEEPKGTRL
Procedure, shortened: (§2)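 Same cytokine-stimulated RIN5F Griess assay (IL-1β 1 ng/mL, IFN-γ 10 ng/mL; nitrite at 550 nm, nitrite calibration). Concentrations were chosen per compound to span 10–90% inhibition, plus one or two outside this range. IC50 was obtained by linear regression of log concentration versus percent inhibition.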

[2] = Cytotoxicity against rat RINm5F cells at 39 to 78 uM by MTT assay; format: cell-based
Procedure, shortened: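 RIN5F rat insulinoma cells, 1×10^5 per well, cytokine-induced and compound-treated as for the NO assay. After supernatant removal, medium was replaced with fresh medium containing MTT (2.5 mg/mL in PBS) for 4 h at 37 °C. Formazan was dissolved in DMSO. Viability is expressed as percent of cytokine-stimulated cells without compound.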

[3] = Chemical stability in DMSO assessed as compound precipitation after several weeks; format: physicochemical
[4] = molecular target: Nitric oxide synthase, inducible (Rattus norvegicus) (UniProt Q06518); test: Ratio of aminoguanidine IC50 to compound IC50 for iNOS-mediated NO production in IL-1beta/IFNgamma-stimulated rat […] cells by Griess reaction
[5] = molecular target: Nitric oxide synthase, inducible (Rattus norvegicus, UniProt Q06518); test: as §1; procedure, shortened: as §2
Sequence of Nitric oxide synthase, inducible (Q06518 whole entry): as above

[6] = molecular target: Nitric oxide synthase, inducible (Rattus norvegicus) (UniProt Q06518); test: Inhibition of iNOS-mediated NO production in IL-1beta/IFNgamma-stimulated rat […] cells at 39 to 78 uM by Griess reaction
Procedure, shortened: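 Compounds were added from 62.5 mM DMSO stock at 78 and 39 μM (final 0.5% DMSO). Nitrite in supernatant was measured by Griess reagents, absorbance 550 nm, against a 0–100 μM nitrite standard. Aminoguanidine was the reference on each plate. n = 5–8.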

[7] = Chemical stability in DMSO assessed as compound precipitation after 7 days; format: physicochemical; details: 168 h

SMILES | inhibition [1] | Stability [3] | Ratio IC50 [4] | IC50 [5] [µM] | inhibition [6] | Stability [7] | Activity [2]
Oc1ccc(C2NC(=S)N3CCCCN23)cc1 (centres undefined) |  | Unstable |  |  | Active |  | Non-toxic
Cc1ccccc1C1NC(=S)N2CCCCN12 (centres undefined) |  | Unstable |  | 60.3 |  |  | Non-toxic
S=C1NC(/C=C/c2ccccc2)N2CCCCN12 (centres undefined) |  |  |  | 29.9 |  | Unstable | Non-toxic
Cc1ccc(C2NC(=S)N3CCCCN23)cc1 (centres undefined) |  | Unstable |  | 53.2 |  |  | Non-toxic
O=[N+]([O-])c1ccccc1C1NC(=S)N2CCCCN12 (centres undefined) |  | Unstable |  | 24.2 |  |  | Non-toxic
S=C1NC(c2cccc(Cl)c2)N2CCCCN12 (centres undefined) |  | Unstable |  |  | Active |  | Non-toxic
S=C1NC(c2ccccc2Cl)N2CCCCN12 (centres undefined) |  | Unstable |  | 63 |  |  | Non-toxic
S=C1NC(c2ccccc2)N2CCCCN12 (centres undefined) |  | Unstable |  |  | Active |  | Non-toxic
S=C1NC(c2cccc(Oc3ccccc3)c2)N2CCCCN12 (centres undefined) |  | Unstable |  | 40.2 |  |  | Non-toxic
COc1ccc(C2NC(=S)N3CCCCN23)cc1 (centres undefined) |  | Unstable |  |  | Active |  | Non-toxic
N=C(N)NN [PIMAGEDINE] |  |  |  | 132 |  |  | Non-toxic
Oc1ccccc1C1NC(=S)N2CCCCN12 (centres undefined) |  | Unstable |  | 70 |  |  | Non-toxic
S=C1NC(c2ccc(Cl)cc2)N2CCCCN12 (centres undefined) |  | Unstable |  | 57.6 |  |  | Non-toxic

The next lines start with results.

inhibition [1] | Stability [3] | Ratio IC50 [4] | IC50 [5] [µM] | inhibition [6] | Stability [7] | SMILES | Activity [2]
inactive | Unstable |  |  |  |  | S=C1NC(Cc2ccccc2)N2CCCCN12 (centres undefined) | Non-toxic
 | Unstable | 2 | 101 |  |  | CN(C)c1ccc(C2NC(=S)N3CCCCN23)cc1 (centres undefined) | Non-toxic
 |  | 10 | 9.81 |  | Unstable | O=[N+]([O-])c1ccccc1/C=C/C1NC(=S)N2CCCCN12 (centres undefined) | Non-toxic
 | Unstable |  | 16.2 |  |  | O=[N+]([O-])c1cccc(C2NC(=S)N3CCCCN23)c1 (centres undefined) | Non-toxic
 | Unstable |  |  | Active |  | Cc1cccc(C2NC(=S)N3CCCCN23)c1 (centres undefined) | Non-toxic
 | Unstable |  |  | Active |  | Oc1cccc(C2NC(=S)N3CCCCN23)c1 (centres undefined) | Non-toxic
 | Unstable |  | 13.2 |  |  | O=[N+]([O-])c1ccc(C2NC(=S)N3CCCCN23)cc1 (centres undefined) | Non-toxic
inactive | Unstable |  |  |  |  | CC1NC(=S)N2CCCCN12 (centres undefined) | Non-toxic
